Structures are written as SMILES. ≈ marks a conversion by molar mass, not a printed value.

34 compounds from ChEMBL document CHEMBL4350959, “Design and Identification of a Novel, Functionally Subtype Selective GABAA Positive Allosteric Modulator (PF-06372865)” (J Med Chem, 2019) can be followed below.

Data set [1] is described as follows: Lipophilicity, log D of the compound. Type of data set: physicochemical. The note with it: octanol/water. The method in brief:
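LogD was either measured or calculated with an internal logD model.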

Data set [2] can be described thus: Oral bioavailability in dog. The note with it: in vivo. It counts as ADME, organism-based, Canis lupus familiaris.
Data set [3] in a line: Solubility of the compound at pH 6.5. Type of data set: physicochemical. The note with it: buffer.
Data set [4] is described as follows: Volume of distribution at steady state in rat. It counts as ADME. The note with it: in vivo, read-out: Vdss.
The nature of data set [5]: Oral bioavailability in rat. It counts as ADME, organism-based. The note with it: in vivo.
Data set [6] in a line: Permeability in RRCK cells. It counts as ADME, cell-based, Canis lupus familiaris, MDCKII-LE. The settings on record: dog, MDCK; read-out: permeability. The method in brief:
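Transcellular permeability across Ralph Russ canine kidney (RRCK) cell monolayers, reported as x10^-6 cm/sec.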

The nature of data set [7]: Volume of distribution at steady state in dog. The note with it: in vivo, read-out: Vdss. Type of data set: ADME, Canis lupus familiaris.

Broadly, the logD is lipophilicity at a set pH, counting ionised and neutral species. Higher therefore signals higher lipophilicity. `CCn1cnc2c(-c3ccc(F)c(-c4ccc(S(=O)(=O)C5CC5)cc4OC)c3)cnnc21` registered a logD in data set [1] of 2.7. In data set [1], `CCn1cnc2c(-c3ccc(Cl)c(-c4ccc(S(=O)(=O)CC)cc4OC)c3)cnnc21` displayed a logD of 3.1. Same read-out and setting: to `CCn1cnc2c(-c3ccc(F)c(-c4ccc(S(=O)(=O)CC)cc4)c3)cnnc21` belongs 2.9; to `CCn1cnc2c(-c3ccc(F)c(-c4ccc(S(C)(=O)=O)cc4OC)c3)cnnc21`, 2.5.

`CCn1cnc2c(-c3ccc(F)c(-c4ccc(S(=O)(=O)C(C)C)cc4OC)c3)cnnc21` gave a log distribution coefficient (logD) in data set [1] of 3. The compound `CCn1cnc2c(-c3ccc(F)c(-c4ccc(S(=O)(=O)CC)cc4F)c3)cnnc21` registered a log distribution coefficient (logD) in data set [1] of 2.6. Compound `CCn1cnc2c(-c3ccc(F)c(-c4ccc(S(=O)(=O)C5COC5)cc4OC)c3)cnnc21` showed a logD in data set [1] of 2.2.

With `CCn1cnc2c(-c3ccc(F)c(-c4ccc5c(c4)C(=O)N(C)C5)c3)cnnc21`, in data set [1], the logD came to 2.6. As for `CCn1cnc2c(-c3ccc(F)c(-c4cccnc4)c3)cnnc21`, in data set [1], the logD is 2.6. Still for that read-out and setting: to `CCS(=O)(=O)c1ccc(-c2cc(-c3cnnc4c(OC)cnn34)ccc2F)cc1` belongs 2.8; to `CCn1cnc2c(-c3ccc(F)c(-c4ccc(S(=O)(=O)CC)cc4Cl)c3)cnnc21`, 3.2.

Regarding `Cc1cc(-c2cc(-c3cnnc4c3ncn4C(C)C)ccc2F)ccn1`, the logD in data set [1] worked out at 3.1. Still for that read-out and setting: the value for `CC(=O)N1CC(Oc2cc(-c3cnnc4c3ncn4C(C)C)ccc2F)C1` was 1.6; that for `CCc1cnn2c(-c3ccc(F)c(-c4ccc(S(=O)(=O)CC)cc4)c3)cnnc12` was 3.5. On the same count and under the same terms, the value for `CCn1cnc2c(-c3ccc(F)c(-c4cccc(C(=O)NC)c4)c3)cnnc21` was 2.8.

Take `CCn1cnc2c(-c3ccc(F)c(Oc4cccc(S(=O)(=O)CC)c4)c3)cnnc21`: the logD in data set [1] was 2.3. `CCn1cnc2c(-c3ccc(F)c(OCc4ccccn4)c3)cnnc21` returned a pH-dependent lipophilicity (logD) in data set [1] of 2.5. The same measure, in the same setting: to `CCn1cnc2c(-c3ccc(F)c(Oc4cnc(C#N)nc4)c3)cnnc21` belongs 2. Still for that read-out and setting: the value for `CCn1cnc2c(-c3ccc(F)c(Oc4ccnc(C)c4)c3)cnnc21` was 2.6; that for `CC(C)n1cnc2c(-c3ccc(F)c(Oc4ccc(C#N)cn4)c3)cnnc21` was 2.7. On the same count and under the same terms, to `CCn1nnc2c(-c3ccc(F)c(-c4ccc(S(=O)(=O)CC)cc4)c3)cnnc21` belongs 3.3. For `CCn1cnc2c(-c3ccc(F)c(-c4ccc5c(c4)CN(C)C5=O)c3)cnnc21`, the log distribution coefficient (logD) in data set [1] amounted to 2.7. `CCn1cnc2c(-c3ccc(F)c(Oc4ccc(C#N)cn4)c3)cnnc21` yielded a pH-dependent lipophilicity (logD) in data set [1] of 2.3. On the same count and under the same terms, the value for `N#Cc1ccc(Oc2cc(-c3cnnc4c3ncn4C3CC3)ccc2F)nc1` was 2.3. With `CCn1cnc2c(-c3ccnc(OC)c3)cnnc21`, the logD in data set [1] was determined as 1.5. Still for that read-out and setting: the value for `CCn1cnc2c(-c3ccc(F)c(-c4cc(C(=O)NC)ccc4F)c3)cnnc21` was 3; that for `CCn1cnc2c(-c3ccc(F)c(-c4ccc(C(=O)N(C)C)cc4)c3)cnnc21` was 2.5; that for `CCc1cnn2c(-c3ccc(F)c(-c4ccc(S(=O)(=O)CC)cc4)c3)ccnc12` was 3.9. As usually defined, the solubility is the concentration that dissolves in the medium under given conditions. The low end stands for little dissolved substance, the high end for much dissolved substance. With `CCn1cnc2c(-c3ccc(F)c(-c4cc5c(cc4OC)C(=O)N(C)C5)c3)cnnc21`, the bioavailability in data set [2] came out at 43%; in data set [5] it was 76%. In data set [3], this compound yielded a solubility of 15 µM (≈ 6.26 µg/mL). Moreover, the Vd in data set [4] came out at 0.55 L/kg; in data set [7], 2.61 L/kg. In data set [6], the Papp came to 21 ×10⁻⁶ cm/s. Further, in data set [1], the log distribution coefficient (logD) came out at 2.6. For `Cc1cc(-c2cc(-c3cnnc4c3ncn4C3CC3)ccc2F)ccn1`, in data set [1], the logD was 2.9.

In data set [1], `CCn1cnc2c(-c3ccnc(Oc4cccc(S(=O)(=O)CC)c4)c3)cnnc21` yielded a logD of 1.6. `CCn1cnc2c(-c3ccnc(Oc4ccccc4)c3)cnnc21` had a log distribution coefficient (logD) in data set [1] of 2.6. In data set [1], `CCOc1cc(S(=O)(=O)CC)ccc1-c1cc(-c2cnnc3c2ncn3CC)ccc1F` displayed a logD of 3.3. For `CCn1cnc2c(-c3ccc(F)c(-c4ccc(S(=O)(=O)CC)cc4OC)c3)cnnc21` [DARIGABAT], the bioavailability in data set [2] stood at 130%; in data set [5], 99%. The solubility in data set [3] was 95 µM (≈ 41.8 µg/mL). Also, the Vd in data set [4] is 2.1 L/kg; in data set [7], 3.4 L/kg. Further, the Papp in data set [6] turned out to be 17 ×10⁻⁶ cm/s. The logD in data set [1] turned out to be 2.7.
